# Screening data as filed in PubChem BioAssay.
# An excerpt weighted towards active compounds, which were near 2.5% of everything screened.
# eLon inh = inhibitors of E. coli Lon protease; purified E. coli Lon protease, fluorescence polarization; AID 602123; inhibition, % at 7.94 µM; 360,000 compounds, 0.42% hits; in the data active = inhibition above about 13%, passing the limit was not always enough;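 note: 0% = enzyme with probe and DMSO and 100% = no enzyme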
# PAD4 inh = PAD4 (human) enzyme inhibition; recombinant PAD4, RCA probe fluorescence polarization; inhibition, % at 6.36 µM; 330,000 compounds, 0.41% hits; AID 485272;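 active = percent inhibition above a cutoff equal to the mean of all tested compounds plus 3 SD, cut at about 15% in these data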;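 note: 0% = PAD4 with RCA probe and DMSO and 100% = probe without PAD4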
# TDP2 inh = TDP2 (human) inhibition, absorbance primary screen; 370,000 compounds, 0.34% hits; recombinant TDP2, T5PNP hydrolysis, p-nitrophenol absorbance 415 nm; O95551; inhibition, % at 12.8 µM;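 active = inhibition above the mean of all tested compounds plus 3 SD, set per campaign, cut at about 25% in these data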;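 note: 0% = DMSO with enzyme and 100% = buffer with substrate but no TDP2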
#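 Test system: human TDP2 enzyme; Input: 120 nM TDP2 per well; Buffer or medium: Mg2+-containing Tris-HCl buffer, pH 7.5; Reagent: 5 mM T5PNP; Dosing: 12.8 µM single point, 1% DMSO; Incubation: reaction 2 h, 37 °C; Detection: p-Nitrophenol epi absorbance; Read-out: % inhibition relative to enzyme-containing and enzyme-free wells; Replicates: single well per compound.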
# PRMT1 FP inh = inhibitors of human PRMT1 | inhibition, % at 2.79 µM | 370,000 compounds, 1.3% hits | recombinant PRMT1, activity-based probe fluorescence polarization | Q99873;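 active = inhibition above about 21% made by adding two undisclosed values, limit read from the data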
# Target sequence (Q99873 whole entry, looked up): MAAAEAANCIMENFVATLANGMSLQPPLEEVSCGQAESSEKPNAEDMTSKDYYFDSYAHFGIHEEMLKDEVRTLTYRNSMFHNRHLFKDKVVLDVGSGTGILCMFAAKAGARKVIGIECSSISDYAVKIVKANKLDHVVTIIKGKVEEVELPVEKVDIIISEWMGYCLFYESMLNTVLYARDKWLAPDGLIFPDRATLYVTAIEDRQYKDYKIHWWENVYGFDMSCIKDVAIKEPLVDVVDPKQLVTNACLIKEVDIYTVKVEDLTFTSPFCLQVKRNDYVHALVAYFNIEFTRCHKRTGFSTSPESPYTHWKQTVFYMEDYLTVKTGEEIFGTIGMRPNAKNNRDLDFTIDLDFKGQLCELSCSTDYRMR
# GSTO1 inh = blocks human GSTO1 in RBBP9 counter-screen. P78417. recombinant GSTO1, activity-based probe fluorescence polarization. inhibition, % at 5.96 µM. 300,000 compounds, 1.1% hits. AID 1974;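 active = inhibition above the campaign mean inhibition plus 3 SD, cut at about 35% in these data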;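 note: 0% = GSTO1-1 with DMSO and 100% = wells lacking GSTO1-1 enzyme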
# Target sequence (P78417 whole entry, looked up): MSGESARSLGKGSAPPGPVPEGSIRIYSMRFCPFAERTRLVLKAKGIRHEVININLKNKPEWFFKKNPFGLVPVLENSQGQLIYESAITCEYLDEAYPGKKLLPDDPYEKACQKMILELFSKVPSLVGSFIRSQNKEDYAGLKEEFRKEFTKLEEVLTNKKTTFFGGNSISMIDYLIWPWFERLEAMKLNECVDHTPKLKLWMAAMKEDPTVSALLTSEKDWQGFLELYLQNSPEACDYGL
# The depositor's hits bear a star; nt = no result given.
SMILES,eLon inh,PAD4 inh,TDP2 inh,PRMT1 FP inh,GSTO1 inh
Cc1ccc(C)n1-c1cccc(C(=O)O)c1,nt,7.2,nt,nt,53.2*
O=C(CSc1nnc(Cc2cc(=O)[nH]c(=O)[nH]2)n1-c1ccc(F)cc1)NC1CCCC1,16.2*,-0.4,1.1,4.8,-1.6
COc1ccc(OC)c(/C=N/NC(=O)CCc2ccc(O)c(O)c2)c1,-0.3,3.2,-13.9,47.7*,36.0*
O=C(NC(=S)NNS(=O)(=O)c1ccccc1)c1ccc([N+](=O)[O-])cc1,6.0,-1.1,5.2,9.1,7.0
O=C(Nc1cccc(C(=O)O)c1)/C(=C\c1ccco1)NC(=O)c1ccccc1,-12.3,-1.4,21.3,14.4,-1.1
CCOC(=O)C1CCN(C2=C(NS(=O)(=O)c3ccc(Cl)cc3)C(=O)c3ccccc3C2=O)CC1,-4.1,-0.7,17.8,3.5,18.0
CCOc1cc(/C=C2/SC(=S)N(CC(=O)O)C2=O)ccc1OC(=O)c1cccs1,6.4,-0.1,0.2,2.6,-64.3
Cc1ccc(C2=NNC(=O)C(c3ccc(Cl)cc3)C2)cc1 (stereo unspecified),-2.1,-7.4,6.9,0.7,-4.3
N#CCc1c(C#N)c(N)nc(N2CCCC(CO)C2)c1C#N (stereo unspecified),-2.0,-5.6,2.2,23.1*,3.4
O=C1c2ccccc2C(=O)N1CSc1nnnn1-c1ccccc1,1.8,0.3,-7.3,4.1,37.1*
O=C(NNc1nc2ccccc2s1)Nc1ccc(Cl)c(Cl)c1,-6.9,6.6,-7.6,22.8*,-14.8
O=C1c2ccccc2C(Nc2ccc3c(c2)OCO3)N1Cc1ccc2c(c1)OCO2 (stereo unspecified),6.7,0.5,-10.2,14.6,23.0
CC1CCN(C2=C(NS(=O)(=O)c3ccccc3)C(=O)c3ccccc3C2=O)CC1,7.2,-6.0,-0.2,-9.3,35.4*
COc1cc2cc3c(N)c(C(=O)NCc4ccco4)sc3nc2cc1OC,-17.9,-5.6,nt,nt,-16.7
O=C(Nc1ccc(N2CCCC2)cc1)C(Cl)c1ccccc1 (stereo unspecified),3.3,5.0,nt,nt,35.1*
O=C(CO/N=C/c1ccc(OC(F)F)cc1)N1CCc2ccccc21,-7.1,-6.4,5.0,1.6,7.0
O=S(=O)(Nc1ccc(C(O)(C(F)(F)F)C(F)(F)F)cc1)c1cccc2ccccc12,-2.9,nt,-7.8,1.2,nt
CC(C)Cc1nnc(NC(=O)CSc2nc(N)cc(=O)[nH]2)s1,-4.3,-0.4,0.1,4.2,47.5*
Oc1ccc(Br)cc1C=Nc1ccc(Cl)cc1,-1.7,-2.8,10.5,0.9,0.7
COC(=O)[C@]12C[C@H](CC(=O)NCc3ccc(OC)c(OC)c3)C(=O)N(Cc3cccc4ccccc34)C1=C[C@H](COCc1ccccc1)O[C@@H]2C,nt,nt,4.7,-1.8,nt
Cc1ccc(OCC(=O)NC2=NCCS2)cc1,4.8,-6.9,-1.9,-1.1,-1.0
O=C(O)CCc1ccc(-c2cccs2)n1CCC(=O)O,0.5,-3.2,8.1,16.0,-1.3
O=C(/C=C/c1ccco1)NC(=S)Nc1ccccc1,-10.9,-4.9,-7.6,22.8*,3.7
CCOc1ccc(/C=C/C(=O)c2cc(Br)ccc(=O)c2O)cc1,-11.5,0.1,-6.5,10.2,4.7
O=C(CCN1CCN(c2ccccc2)CC1)N/N=C/c1ccc(O)c(O)c1O,2.5,nt,14.7,22.6*,nt
SMILES,eLon inh,PAD4 inh,TDP2 inh,PRMT1 FP inh,GSTO1 inh
CO[C@H]([C@H](C)/C=C/N(C)C=O)[C@@H](C)C(=O)CC[C@H](C)[C@H](O)[C@H](C)[C@H]1OC(=O)/C=C/C(C)=C/C[C@H](O)C[C@@H]2C=CC[C@@H](C[C@H](OC)[C@@H](C)[C@@H](OC)C[C@@H](OC)[C@@H]1C)O2,nt,nt,-14.3,0.4,nt
CN(C)c1ccc(N2C(=O)CSC2=S)cc1,-2.3,-36.6,4.9,23.5*,-65.0
Cc1cc(C(=O)CSc2nc(N)cc(=O)[nH]2)c(C)n1CCc1ccc(F)cc1,-4.1,31.8*,0.6,2.6,-0.7
Cn1nnnc1Sc1ncnc2scc(-c3ccc(Cl)cc3)c12,-5.4,11.0,-0.3,-0.1,nt
COc1cc(C2C(C#N)=C(N)OC3=C2C(=O)CCC3)c([N+](=O)[O-])cc1OC (stereo unspecified),49.8*,-6.4,6.5,21.4*,37.5*
COc1ccc(CN(C(=O)c2cccs2)c2ccccc2C(=O)O)cc1,3.2,-2.4,7.6,-0.5,2.8
O=C(CNC(=O)c1ccc(Br)cc1)NCC(=O)OCC(=O)c1ccc([N+](=O)[O-])cc1,3.9,-0.4,0.5,23.3*,18.4
S=c1[nH]nc(-c2ccco2)n1/N=C/c1ccc(Cl)c(Cl)c1,7.5,0.5,6.5,22.3*,7.4
O=[N+]([O-])c1cc(/C=N/n2c(-c3cccnc3)n[nH]c2=S)ccc1Cl,1.4,7.2,-0.4,17.2,50.6*
Cc1cccc(NC(=O)CN2C(=O)C3CC=CCC3C2=O)c1C (stereo unspecified),-11.2,nt,8.2,1.5,nt
CC(C)CNS(=O)(=O)CC1NCc2cc3c(cc21)OCO3 (stereo unspecified),nt,nt,-0.2,5.2,nt
COc1ccc(Oc2c(-c3cccs3)cnn(-c3ccc(C)cc3)c2=O)cc1,nt,nt,3.8,2.4,nt
O=C1C=C(O)c2c(O)cc(O)c(O)c2C1=O,-3.2,-13.1,-5.3,46.7*,72.8*
COc1ccccc1S(=O)(=O)N(C)C[C@@H]1OCc2cnnn2CCCC(=O)N([C@H](C)CO)C[C@H]1C,-9.4,nt,-1.4,3.2,nt
C=CCOC(=O)N[C@H](c1ccc2ccccc2c1)[C@H](C)/C=C/CC(=O)OC,nt,nt,4.5,-0.6,nt
O=C1Nc2ccc(C(F)(F)F)cc2N2CCCC12 (stereo unspecified),nt,-8.3,nt,nt,37.7*
COc1ccc(Nc2ccc(OC)cc2)cc1,30.0,1.0,1.0,5.9,36.0*
O=C(CCl)NCc1cc(-c2ccc(Cl)cc2)no1,7.7,-0.1,-9.2,0.9,89.0*
O=C(/C=C/c1ccc(F)cc1)NCCCN1CCN(CCCNC(=O)/C=C/c2ccc(F)cc2)CC1,-3.9,4.0,-2.2,-0.6,-8.0
O=C1N=c2ccccc2=C1c1c(O)n(-c2cccc(F)c2)[nH]c1=O,-3.6,-2.0,8.4,21.2*,3.3
O=Cc1ccc(-c2cccs2)s1,1.4,nt,-11.2,-4.8,nt
O=c1cc(-c2ccccc2)nc2cc(-c3ccc(Br)cc3)[nH]n12,-1.4,-4.3,9.5,0.1,-2.7
CCN(CC)S(=O)(=O)c1ccc(C(=O)NCc2n[nH]c(=S)n2-c2ccccc2OC)cc1,-1.3,-0.5,3.1,-0.5,4.9
C/C=C/C=C/C(=O)N1CC[C@]23c4ccccc4N[C@H]4N(C)c5cccc6c5[C@]42CCN([C@H]6C2OC2(C)C)[C@H]13 (stereo partly specified),3.0,4.5,-5.0,-4.5,37.4*
CCCn1c(C)c(C(=O)OCC)c(O)c(-c2ccccc2)c1=O,5.7,1.1,0.1,-1.6,6.3
CC[n+]1c(/C=C(\C)OC)sc2ccccc21,-0.1,nt,-4.7,22.6*,nt
O=C(Nc1nc(-c2ccccn2)cs1)c1ccc(Cl)s1,1.9,-1.1,7.9,-8.4,44.5*
CCOC(=O)c1ccc(N2C(=O)CC(Sc3ncccn3)C2=O)cc1 (stereo unspecified),3.9,-3.5,-1.8,21.4*,-6.7
C=CCn1c(SCC(=O)C(C)(C)C)nnc1-c1ccc(Cl)cc1,nt,nt,-10.1,2.4,nt
